According to ChEMBL document CHEMBL4002632, “Development of gallic acid formazans as novel enoyl acyl carrier protein reductase inhibitors for the treatment of tuberculosis” (Bioorg Med Chem Lett, 2017):
≈ marks a conversion by molar mass, not a printed value. Calls of active or inactive are those of the source. No cut-off for these calls is given here.

How the values were obtained:
[1] = system: Mycobacterium tuberculosis; test: Inhibition of Mycobacterium tuberculosis His6-tagged InhA expressed in Escherichia coli BL21 (DE3) assessed as decrease in NADH oxidation to NAD+ at 10 uM using 2-trans-decenoyl-CoA as substrate preincubated for 2 hrs followed by substrate and NADH addition measured for 1 min by spectrophotometric method relative to control
Outline: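 Recombinant MTB InhA expressed in E. coli and purified. DD-CoA reduction followed spectrophotometrically as NADH oxidation to NAD+. Fixed non-saturating NADH and DD-CoA, 1% DMSO. Compound at 10 μM; per cent inhibition relative to a no-inhibitor control, which set the maximal rate.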

[2] = Inhibition of Mycobacterium tuberculosis His6-tagged InhA expressed in Escherichia coli BL21 (DE3) assessed as decrease in NADH oxidation to NAD+ using 2-trans-decenoyl-CoA as substrate preincubated for 2 hrs followed by substrate and NADH addition measured for 1 min by spectrophotometric method
Outline: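 Recombinant MTB InhA purified from E. coli. NADH oxidation during DD-CoA reduction read spectrophotometrically, with fixed non-saturating NADH and DD-CoA in 1% DMSO. IC50, the concentration halving enzyme velocity, determined for compounds giving over 50% inhibition at 10 μM.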

[3] = system: Mycobacterium tuberculosis; test: Antimycobacterial activity against Mycobacterium tuberculosis H37Rv ATCC 27294 by agar dilution method; type: functional
Outline: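 Growth of M. tuberculosis H37Rv (ATCC27294) on agar dilution. Compounds at 50 to 0.78 μg/ml in duplicate. MIC taken as the lowest concentration giving complete growth inhibition. Isoniazid, ethambutol and ofloxacin served as references.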

[4] = Cytotoxicity against mouse RAW264.7 cells assessed as growth inhibition at 100 uM after 72 hrs by MTT assay relative to control; type: cell-based; conditions: read-out: GI
Outline: (§1)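 RAW 264.7 mouse macrophage line exposed to compound at 100 and 50 μM for 72 h. Viability by MTT conversion to formazan. Reported as per cent inhibition.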

[5] = Cytotoxicity against mouse RAW264.7 cells assessed as growth inhibition at 50 uM after 72 hrs by MTT assay relative to control; type: cell-based; conditions: read-out: GI; outline: as §1
[6] = system: Escherichia coli; test: Antibacterial activity against Escherichia coli at 50 to 100 ug/ml by cup plate agar diffusion method; type: functional
Outline: (§2)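 Tested at 50 and 100 μg/ml by cup-plate agar diffusion against E. coli, P. aeruginosa, S. aureus and B. subtilis.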

[7] = system: Pseudomonas aeruginosa; test: Antibacterial activity against Pseudomonas aeruginosa at 50 to 100 ug/ml by cup plate agar diffusion method; type: functional; outline: as §2
[8] = system: Staphylococcus aureus; test: Antibacterial activity against Staphylococcus aureus at 50 to 100 ug/ml by cup plate agar diffusion method; type: functional; outline: as §2
[9] = system: Bacillus subtilis; test: Antibacterial activity against Bacillus subtilis at 50 to 100 ug/ml by cup plate agar diffusion method; type: functional; outline: as §2
[10] = system: Mycobacterium tuberculosis; test: Antimycobacterial activity against Mycobacterium tuberculosis H37Rv-GFP infected in mouse RAW264.7 cells assessed as growth inhibition at 1 ug/ml after 5 days by confocal microscopic method; type: functional, cell-based
Outline: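 Intracellular M. tuberculosis in mouse macrophages. Initial screen at 0.1, 1 and 10 µg/ml.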

[11] = system: Mycobacterium tuberculosis; test: Antimycobacterial activity against Mycobacterium tuberculosis H37Rv-GFP infected in mouse RAW264.7 cells after 5 days by confocal microscopic method; type: functional, cell-based; conditions: RAW264.7, 120 h
Outline: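 Intracellular M. tuberculosis in mouse macrophages. After initial screening at 0.1, 1 and 10 µg/ml, six doses between 0.1 and 1.0 µg/ml were tested to derive IC50.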

[12] = system: Mycobacterium tuberculosis; test: Stabilization of Mycobacterium tuberculosis InhA assessed as change in melting temperature by sypro orange dye-based differential scanning fluorimetry
Outline: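 Differential scanning fluorimetry of InhA with ligand versus native protein. Heated from 25 °C to 95 °C in 0.1 °C steps with SYPRO Orange. Tm shift taken relative to native protein.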

Structure (SMILES)	inhibition [1] [%]	IC50 [2] [µM]	MIC [3] [µM]	inhibition at 72 h, 100 µM [4] [%]	inhibition at 72 h, 50 µM [5] [%]	Activity [6]	Activity [7]	Activity [8]	Activity [9]	growth inhibition (GI) [10]	IC50 [11] [µg/mL]	ΔTm [12] [°C]
Cc1ccccc1/N=N/C(=N/NC(=O)c1cc(O)c(O)c(O)c1)c1ccccc1	81.4	3.32	15.4 (≈ 6.01 µg/mL)	41.5	32.7	inactive	inactive	inactive	inactive	–	–	–
COc1ccc(/N=N/C(=N/NC(=O)c2cc(O)c(O)c(O)c2)c2ccccc2)cc1	69.3	5.79	1.92 (≈ 0.781 µg/mL)	15	4.51	inactive	inactive	inactive	inactive	Active	0.56 (≈ 1.38 µM)	–
O=C(N/N=C(/N=N/c1ccccc1)c1ccccc1)c1cc(O)c(O)c(O)c1	42.2	–	38.1 (≈ 14.3 µg/mL)	41.4	13.6	inactive	inactive	inactive	inactive	–	–	–
O=C(N/N=C(/N=N/c1ccc(F)cc1)c1ccccc1)c1cc(O)c(O)c(O)c1	87.1	3.42	1.98 (≈ 0.78 µg/mL)	23.7	11.8	inactive	inactive	inactive	inactive	Active	0.62 (≈ 1.57 µM)	–
COc1ccccc1/N=N/C(=N/NC(=O)c1cc(O)c(O)c(O)c1)c1ccccc1	71.7	6.66	4 (≈ 1.63 µg/mL)	52.7	46.5	inactive	inactive	inactive	inactive	–	–	–
O=C(N/N=C(/N=N/c1ccc([N+](=O)[O-])cc1)c1ccccc1)c1cc(O)c(O)c(O)c1	57.1	8.16	7.42 (≈ 3.13 µg/mL)	34.6	11.1	inactive	inactive	inactive	inactive	–	–	–
O=C(N/N=C(/N=N/c1ccccc1[N+](=O)[O-])c1ccccc1)c1cc(O)c(O)c(O)c1	62.3	8.46	14.8 (≈ 6.26 µg/mL)	5.43	2.11	inactive	inactive	inactive	inactive	–	–	–
O=C(N/N=C(/N=N/c1ccccc1Cl)c1ccccc1)c1cc(O)c(O)c(O)c1	57.1	9.16	15.2 (≈ 6.25 µg/mL)	32.6	24.5	inactive	inactive	inactive	inactive	–	–	–
CC1COc2c(N3CCN(C)CC3)c(F)cc3c(=O)c(C(=O)O)cn1c23 (stereo not given) [OFLOXACIN]	–	–	2.16 (≈ 0.781 µg/mL)	–	–	–	–	–	–	–	–	–
O=C(N/N=C(/N=N/c1ccc(Cl)cc1Cl)c1ccccc1)c1cc(O)c(O)c(O)c1	73.2	5.22	1.75 (≈ 0.78 µg/mL)	21.5	12.1	inactive	inactive	inactive	inactive	Active	0.35 (≈ 0.786 µM)	2.8
NNC(=O)c1ccncc1 [ISONIAZID]	–	–	0.72 (≈ 0.0987 µg/mL)	–	–	–	–	–	–	–	–	–
CC[C@@H](CO)NCCN[C@@H](CC)CO [ETHAMBUTOL]	–	–	7.64 (≈ 1.56 µg/mL)	–	–	–	–	–	–	–	–	–
